Results: ChEMBL document CHEMBL4706654, “Novel cyanothiouracil and cyanothiocytosine derivatives as concentration-dependent selective inhibitors of U87MG glioblastomas: Adenosine receptor binding and potent PDE4 inhibition” (Eur J Med Chem, 2021)

Tests used:
U-87 MG [1] = assay: Antiproliferative activity against human U-87 MG cells assessed as cell viability at 50 uM measured after 24 to 48 hrs by MTT assay relative to control; type: functional, U-87MG ATCC; settings: time 24-48 hrs, read-out: Activity
Summary of the method: (§1)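 Cells seeded per well 24 h before treatment: HEK293 at 5.10^4, MCF7 at 4.10^4, U87MG at 10^5. Compounds were dissolved in DMSO (less than 1%) and diluted in DMEM, then incubated 24 and 48 h. Cells were washed with D-PBS and given MTT (from a 5 mg/mL stock) for 4 h, dissolved in DMSO, read at 540 nm. % viability = sample/control absorbance ×100. At least three independent experiments.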

U-87 MG [2] = assay: Antiproliferative activity against human U-87 MG cells assessed as reduction in cell viability measured after 24 to 48 hrs by MTT assay; type: functional, cell-based, U-87MG ATCC; summary of the method: as §1
U-87 MG [3] = assay: Antiproliferative activity against human U-87 MG cells assessed as cell viability at 5 uM measured after 24 to 48 hrs by MTT assay relative to control; type: functional, U-87MG ATCC; settings: time 24-48 hrs, read-out: Activity; summary of the method: as §1
U-87 MG [4] = assay: Antiproliferative activity against human U-87 MG cells assessed as cell viability at 100 uM measured after 24 to 48 hrs by MTT assay relative to control; type: functional, U-87MG ATCC; settings: time 24-48 hrs, read-out: Activity; summary of the method: as §1
U-87 MG [5] = assay: Antiproliferative activity against human U-87 MG cells assessed as cell viability at 10 uM measured after 24 to 48 hrs by MTT assay relative to control; type: functional, U-87MG ATCC; settings: time 24-48 hrs, read-out: Activity; summary of the method: as §1
[6] = Cytotoxicity against HEK293 cells assessed as cell viability at 100 uM measured after 24 to 48 hrs by MTT assay relative to control; type: cell-based; settings: human, HEK293 cells, time 24-48 hrs, read-out: Activity; summary of the method: as §1
HEK293 = assay: Cytotoxicity against HEK293 cells assessed as reduction in cell viability measured after 24 to 48 hrs by MTT assay; type: cell-based; settings: Homo sapiens; summary of the method: as §1
[7] = target: 3',5'-cyclic-AMP phosphodiesterase 4B (Homo sapiens, UniProt Q07343); assay: Inhibition of recombinant human PDE4B using […] as substrate measured after 90 mins by colorimetric assay
Summary of the method: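 Recombinant human PDE4 was incubated with 0.5 μM 5′-cGMP plus 5′-nucleotidase for 90 min at 30°C. The reaction was stopped with termination buffer for 20 min at room temperature, and released phosphate was read at OD 620 nm. IC50 was determined from 6 inhibitor concentrations. Compound stocks were in DMSO (less than 1%), with at least triplicate runs, mean ± SD.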

[8] = target: Adenosine receptor A2a (Homo sapiens) (UniProt P29274); assay: Displacement of [3H]ZM241385 from recombinant human A2A adenosine receptor expressed in HEK293 cell membranes at 1 uM measured after 60 mins by liquid scintillation counting method relative to control; settings: Membrane
Summary of the method: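 HEK293 membranes expressing hA2A (20 μg/tube) were incubated with 15 nM [3H]ZM241385 and 1 μM test compound for 60 min at 25°C in 50 mM Tris-HCl, pH 7.4, 10 mM MgCl2. The reaction was stopped by GF/B filtration, followed by scintillation counting. Read-out was percent inhibition of specific binding.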

MCF7 = assay: Antiproliferative activity against human MCF7 cells assessed as reduction in cell viability measured after 24 to 48 hrs by MTT assay; type: functional, cell-based; summary of the method: as §1
[9] = target: T1, Adenosine receptor A1 (Homo sapiens) (UniProt P30542); assay: Displacement of [3H]DPCPX from recombinant human A1 adenosine receptor expressed in CHO cell membranes at 1 uM measured after 60 mins by liquid scintillation counting method relative to control; settings: Membrane
T1 sequence (whole entry): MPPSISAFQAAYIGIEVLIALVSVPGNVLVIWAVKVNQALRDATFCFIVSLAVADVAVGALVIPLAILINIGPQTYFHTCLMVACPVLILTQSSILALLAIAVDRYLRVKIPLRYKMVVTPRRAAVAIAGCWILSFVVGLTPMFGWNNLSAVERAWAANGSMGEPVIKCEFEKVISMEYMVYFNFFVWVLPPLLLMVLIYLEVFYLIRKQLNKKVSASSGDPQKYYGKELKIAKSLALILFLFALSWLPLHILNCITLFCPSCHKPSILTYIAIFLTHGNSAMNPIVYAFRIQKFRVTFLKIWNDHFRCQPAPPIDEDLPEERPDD
Summary of the method: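 Membranes from CHO cells expressing recombinant hA1 (40 μg/tube) were incubated with 2 nM [3H]DPCPX and test compound at 1 μM in 50 mM Tris-HCl (pH 7.4, 10 mM MgCl2) for 60 min at 25°C. Bound radioligand was separated by GF/B filtration and counted by liquid scintillation. Results are given as percent inhibition of specific binding.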

3',5'-cyclic-AMP phosphodiesterase 4B, sequence (Q07343 whole entry): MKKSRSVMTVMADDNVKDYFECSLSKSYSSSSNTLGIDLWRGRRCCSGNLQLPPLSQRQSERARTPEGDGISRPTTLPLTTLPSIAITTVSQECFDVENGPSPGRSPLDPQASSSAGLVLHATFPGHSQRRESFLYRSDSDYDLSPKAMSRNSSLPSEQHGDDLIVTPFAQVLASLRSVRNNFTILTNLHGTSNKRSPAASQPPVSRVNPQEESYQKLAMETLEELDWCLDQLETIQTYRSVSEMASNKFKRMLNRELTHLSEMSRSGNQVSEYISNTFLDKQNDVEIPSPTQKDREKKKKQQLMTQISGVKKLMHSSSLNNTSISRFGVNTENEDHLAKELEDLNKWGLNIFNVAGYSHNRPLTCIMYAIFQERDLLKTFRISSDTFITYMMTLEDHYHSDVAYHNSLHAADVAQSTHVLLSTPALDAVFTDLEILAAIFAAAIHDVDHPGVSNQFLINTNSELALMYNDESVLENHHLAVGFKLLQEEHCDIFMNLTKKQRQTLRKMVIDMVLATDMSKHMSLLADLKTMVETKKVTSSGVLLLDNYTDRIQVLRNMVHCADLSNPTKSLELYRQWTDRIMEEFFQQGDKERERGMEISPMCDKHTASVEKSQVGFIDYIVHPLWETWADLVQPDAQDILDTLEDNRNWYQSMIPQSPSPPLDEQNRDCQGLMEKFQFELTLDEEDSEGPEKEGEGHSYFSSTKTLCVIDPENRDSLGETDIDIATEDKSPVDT
Adenosine receptor A2a (Homo sapiens), sequence (P29274 whole entry): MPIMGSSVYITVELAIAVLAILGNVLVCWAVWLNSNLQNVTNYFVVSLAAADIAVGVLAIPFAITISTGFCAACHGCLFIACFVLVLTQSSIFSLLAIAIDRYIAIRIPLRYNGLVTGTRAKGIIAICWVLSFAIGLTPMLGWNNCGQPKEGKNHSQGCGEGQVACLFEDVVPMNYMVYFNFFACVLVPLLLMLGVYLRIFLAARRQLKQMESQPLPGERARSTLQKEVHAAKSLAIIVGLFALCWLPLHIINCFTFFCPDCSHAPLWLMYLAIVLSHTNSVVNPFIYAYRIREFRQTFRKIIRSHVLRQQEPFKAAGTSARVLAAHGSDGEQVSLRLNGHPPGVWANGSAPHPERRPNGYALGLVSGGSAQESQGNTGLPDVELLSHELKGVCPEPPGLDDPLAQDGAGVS

Row | SMILES | viability at 50 µM (U-87 MG [1]) | IC50 (U-87 MG [2]) | viability at 5 µM (U-87 MG [3]) | viability at 100 µM (U-87 MG [4]) | viability at 10 µM (U-87 MG [5]) | viability at 100 µM [6] | IC50 (HEK293) | IC50 [7] | inhibition [8] | IC50 (MCF7) | inhibition [9]
1 | Cc1nc(-c2ccc(Cl)cc2)sc1C(=O)CSc1nc(-c2ccccc2)c(C#N)c(=O)[nH]1 | 41.6% | 27.6 µM | 88.9% | 11.4% | 83.1% | > 50% |  |  |  |  | 
2 | Cc1nc(-c2ccccc2)sc1C(=O)CSc1nc(-c2cccc(Cl)c2)c(C#N)c(=O)[nH]1 | 50.6% | 28.2 µM | 86.9% | 10% | 83.7% | > 50% |  |  |  |  | 
3 | COc1cccc(-c2nc(SCC(=O)c3sc(-c4ccccc4)nc3C)[nH]c(=O)c2C#N)c1 | 80.3% | 59.7 µM | 99% | 21.8% | 90.2% |  | 90.2 µM |  |  |  | 
4 | COc1cccc(-c2nc(SCC(=O)c3sc(-c4ccc(Cl)cc4)nc3C)[nH]c(=O)c2C#N)c1 | 47.6% | 41 µM | 96.6% | 8.54% | 89.7% |  | 77.9 µM |  |  |  | 
5 | COc1ccc(-c2nc(SCC(=O)c3sc(-c4ccccc4)nc3C)[nH]c(=O)c2C#N)cc1 | 52.1% | 48.4 µM | 97.3% | 1.08% | 90.4% |  | 76.2 µM |  |  |  | 
6 | COc1ccc(-c2nc(C)c(C(=O)CSc3nc(-c4cccc(Cl)c4)c(C#N)c(=O)[nH]3)s2)cc1 | 83.4% | 78.9 µM | 95.7% | 40.6% | 90.6% | > 50% |  |  |  |  | 
7 | COc1ccc(-c2nc(C)c(C(=O)CSc3nc(-c4ccc5c(c4)OCO5)c(C#N)c(=O)[nH]3)s2)cc1 | 83.2% | 65.3 µM | 100% | 22.9% | 88.3% | > 50% |  |  |  |  | 
8 | Cc1nc(-c2ccccc2)sc1C(=O)CSc1nc(-c2ccc(Cl)c(Cl)c2)c(C#N)c(=O)[nH]1 | 75.3% | 65 µM | 98.6% | 24.4% | 92.5% |  | 85.1 µM |  |  |  | 
9 | Cc1nc(-c2ccc(Cl)cc2)sc1C(=O)CSc1nc(-c2ccc(Cl)cc2)c(C#N)c(=O)[nH]1 | 60% | 53 µM | 99% | 12.8% | 98.4% |  | 75.1 µM |  |  |  | 
10 | Cc1nc(-c2ccccc2)sc1C(=O)CSc1nc(-c2ccc3c(c2)OCO3)c(C#N)c(=O)[nH]1 | 42.6% | 33.7 µM | 93.4% | 18.7% | 84.2% | > 50% |  |  |  |  | 
11 | Cc1nc(-c2ccc(Cl)cc2)sc1C(=O)CSc1nc(-c2ccc3c(c2)OCO3)c(C#N)c(=O)[nH]1 | 68.3% | 55.5 µM | 101% | 9.91% | 95% |  | 81.4 µM |  |  |  | 
12 | Cc1nc(-c2ccccc2)sc1C(=O)CSc1nc(-c2ccccc2)c(C#N)c(=O)[nH]1 | 77.5% | 56.6 µM | 92.1% | 9.23% | 87.5% |  | 93.5 µM |  |  |  | 
13 | COc1ccc(-c2nc(C)c(C(=O)CSc3nc(-c4ccc(Cl)c(Cl)c4)c(C#N)c(=O)[nH]3)s2)cc1 | 78.4% | 68.5 µM | 101% | 31.1% | 88.6% |  | 45.6 µM |  |  |  | 
14 | Cc1nc(-c2ccccc2)sc1C(=O)CSc1nc(N)c(C#N)c(-c2ccc(Cl)cc2)n1 | 44.3% | 10.8 µM | 62.9% | 17.1% | 58.8% | > 50% |  | 32.3 µM | -9.9% | 20.2 µM | 
15 | CC(C)Cn1c(=O)n(C)c(=O)c2[nH]cnc21 [ISOBUTYLMETHYLXANTHINE] |  |  |  |  |  |  |  | 14.3 µM |  |  | 
16 | COc1ccc(-c2nc(C)c(C(=O)CSc3nc(-c4ccc(Cl)cc4)c(C#N)c(=O)[nH]3)s2)cc1 | 48% | 45.9 µM | 102% | 2.85% | 92.7% |  | 63 µM |  |  |  | 
17 | COc1ccc(-c2nc(C)c(C(=O)CSc3nc(-c4ccccc4)c(C#N)c(=O)[nH]3)s2)cc1 | 72.5% | 57.2 µM | 99% | 10.9% | 90.9% | > 50% |  |  |  |  | 
18 | Cc1nc(-c2ccccc2)sc1C(=O)CSc1nc(N)c(C#N)c(-c2ccccc2)n1 | 26.3% | 28.9 µM | 103% |  | 93% |  | 46.7 µM | > 100 µM | 6.5% | 30.1 µM | 9.5%
19 | Cc1nc(-c2ccc(Cl)cc2)sc1C(=O)CSc1nc(-c2ccc(Cl)c(Cl)c2)c(C#N)c(=O)[nH]1 | 93.9% | 83.9 µM | 101% | 36.5% | 97.1% |  | 46.9 µM |  |  |  | 
20 | Cc1nc(-c2ccc(Cl)cc2)sc1C(=O)CSc1nc(-c2cccc(Cl)c2)c(C#N)c(=O)[nH]1 | 52.6% | 40.1 µM | 80.2% | 12.5% | 95.2% |  | 30.1 µM |  |  |  | 
21 | COc1ccc(-c2nc(SCC(=O)c3sc(-c4ccc(Cl)cc4)nc3C)[nH]c(=O)c2C#N)cc1 | 46.3% | 35.5 µM | 92.1% | 16.6% | 88.3% | > 50% |  |  |  |  | 
22 | COc1ccc(-c2nc(SCC(=O)c3sc(-c4ccc(Cl)cc4)nc3C)nc(N)c2C#N)cc1 | 17.8% | 10.6 µM | 69.7% | 0.79% | 64.5% | > 50% |  | 18.1 µM |  | 10.1 µM | 1.2%
23 | COc1ccc(-c2nc(SCC(=O)c3sc(-c4ccc(Cl)cc4)nc3C)[nH]c(=O)c2C#N)cc1OC | 59.8% | 38.6 µM | 93.4% | 18.7% | 83.3% | > 50% |  |  |  |  | 
24 | Cc1nc(-c2ccccc2)sc1C(=O)CSc1nc(-c2ccc(Cl)cc2)c(C#N)c(=O)[nH]1 | 63.4% | 43.4 µM | 90.9% | 22.5% | 85.2% | > 50% |  |  |  |  | 
25 | COc1ccc(-c2nc(C)c(C(=O)CSc3nc(-c4cccc(OC)c4)c(C#N)c(=O)[nH]3)s2)cc1 | 43.2% | 15.3 µM | 71.3% | 12.4% | 66.7% |  | 95.4 µM |  |  |  | 
26 | COc1ccc(-c2nc(C)c(C(=O)CSc3nc(-c4ccc(OC)cc4)c(C#N)c(=O)[nH]3)s2)cc1 | 32.6% | 25.3 µM | 97% | 11.5% | 80.3% | > 50% |  |  |  |  | 
